One assay relates to Aspergillus niger. The assay is described as follows: Antifungal activity against Aspergillus niger N402 cspA1 at 100 uM by growth based assay. It is filed as functional. An outline of the steps:
(§1)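 Mycelial discs cut from 5-day-old cultures were placed centrally on MEA (Blakeslee's formula) agar plates containing inhibitor at 0.1 mM final concentration or solvent control. Plates were incubated at 28°C and growth was scored daily. Radial growth rate (RGR) and initial growth inhibition (IGI) were derived and expressed as percent of the matching solvent control. Each compound was tested in triplicate.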

The test system of a further assay is Pleurotus ostreatus. The assay is described as follows: Antifungal activity against Pleurotus ostreatus Plo5 at 100 uM by growth based assay. The format is functional. An outline of the steps: as §1
Another assay has as its system Curvularia lunata. The assay is described as follows: Antifungal activity against Cochliobolus lunatus strain MUCL 38696 at 100 uM by growth based assay. It is filed as functional, organism-based. An outline of the steps:
as §1

Calls of active or inactive are those of the source. The calls are words filed in the database; no cut-off is given here.

In the case of `O=C(O)c1ccc(-n2cccc2)cc1`, the inhibition entry in the assay with Aspergillus niger and in the assay on Curvularia lunata was “Active” each time. For the same compound, the inhibition result in the assay on Pleurotus ostreatus was “inactive”.

On to `O=C(O)c1ccc(C2CCCCC2)cc1`, for which the inhibition result in the assay with Curvularia lunata was “inactive”.

As to `Cc1cc(C)n(-c2ccc(C(=O)O)cc2)n1`, the inhibition entry with Curvularia lunata is “inactive”.

As to `O=C(O)c1ccc(-c2ccsc2)cc1`, the inhibition at 100 µM in the assay on Pleurotus ostreatus was 75%. Besides, the inhibition result in the assay with Curvularia lunata is “Active”.

On to `O=C(O)c1ccc(-c2cc(F)c(F)cc2F)cc1`, for which the inhibition result with Aspergillus niger and in the assay with Curvularia lunata was “Active” throughout.

For the compound `O=C(O)c1ccc(CN2CCCC2)cc1`, the inhibition result in the assay on Curvularia lunata was “inactive”.

In the case of `O=C(O)c1ccc(F)cc1`, the inhibition result in the assay on Curvularia lunata is “inactive”.

`O=S(=O)(O)c1cc[n+](-c2ccc(Cl)cc2)cc1`: the inhibition entry in the assay on Curvularia lunata is “inactive”.

Consider `O=C(O)c1ccc2ccccc2c1`, for which, in the assay with Curvularia lunata, the inhibition result was “inactive”.

As to `Cc1ccc(C)n1-c1ccc(C(=O)O)cc1`, the inhibition result in the assay with Curvularia lunata was “inactive”.

`O=C(O)c1ccc(C(=O)O)cc1`: the inhibition entry in the assay on Curvularia lunata was “inactive”.

Take `O=C(O)c1ccc(N2CCCC2=O)cc1`: the inhibition entry in the assay with Curvularia lunata was “inactive”.

On to `O=C(O)c1ccc(-c2cccc(F)c2)cc1`, for which the inhibition result in the assay on Aspergillus niger and in the assay on Curvularia lunata was “Active” each time.

On to `CC1CCN(c2ccc(C(=O)O)cc2)CC1`, for which, in the assay on Curvularia lunata, the inhibition entry was “Active”.

On to `O=C(O)c1ccc(-c2cccs2)cc1`, for which the inhibition entry in the assay with Aspergillus niger, in the assay on Pleurotus ostreatus and in the assay on Curvularia lunata was “Active” in each case.

With `CC(=O)c1cc(C)n(-c2ccc(C(=O)O)cc2)c1C`, the inhibition result in the assay with Curvularia lunata is “inactive”.

`Cc1cc(C(=O)O)ccc1-n1cccc1`: the inhibition entry in the assay on Pleurotus ostreatus is “inactive”.

In the case of `O=C(O)c1ccc(-c2ccc(Cl)c(F)c2)cc1`, the inhibition at 100 µM is 30% in the assay with Aspergillus niger and 75% with Pleurotus ostreatus. The inhibition entry with Curvularia lunata was “Active”.

With `O=C(O)c1ccc(-c2ccc(Cl)c(Cl)c2)cc1`, the inhibition result in the assay on Aspergillus niger is “inactive”.

As to `O=C(O)c1ccc(-c2ccc(F)cc2)cc1`, the inhibition result in the assay with Aspergillus niger and with Curvularia lunata was “Active” throughout. In the assay with Pleurotus ostreatus, this compound had an inhibition at 100 µM of 75%.

In the case of `O=C(O)c1ccc(-c2ccc(Cl)cc2)cc1`, in the assay with Aspergillus niger, the inhibition entry was “inactive”.

For `O=C(O)c1ccc(N2CCCC2)cc1`, in the assay on Curvularia lunata, the inhibition entry is “inactive”.

In the case of `O=C(O)c1ncc(N2CCCC2)cc1Cl`, the inhibition result in the assay with Curvularia lunata is “inactive”.

For the compound `O=C(O)c1ccc(N2CCCC2)cc1Cl`, the inhibition entry with Aspergillus niger was “Active”. In addition, the inhibition result in the assay on Curvularia lunata is “inactive”.

`Cn1ccc(-c2ccc(C(=O)O)cc2)n1`: the inhibition result with Curvularia lunata was “inactive”.

For `O=C(O)c1ccc(N2CCCC2)nc1`, the inhibition result in the assay on Curvularia lunata is “inactive”.

Regarding `Cc1cc(C)n(-c2ccc(S(=O)(=O)O)cc2)n1`, the inhibition entry in the assay with Curvularia lunata was “inactive”.

Turning to `Cc1cc(C=O)c(C)n1-c1ccc(C(=O)O)cc1`, the inhibition result in the assay with Curvularia lunata was “inactive”.

`O=C(O)c1ccc(N2CCCCC2)cc1Cl`: the inhibition entry with Curvularia lunata is “inactive”.

As for `O=C(O)c1ccc(-c2ccc(C(=O)O)cc2)cc1`, in the assay on Curvularia lunata, the inhibition result is “inactive”.

Turning to `Cc1cc(C(=O)O)ccc1-n1c(C)ccc1C`, the inhibition entry in the assay with Curvularia lunata is “inactive”.

With `Cc1ccn(-c2ccc(C(=O)O)c(Cl)c2)n1`, the inhibition entry in the assay with Curvularia lunata was “inactive”.

In general, inhibition refers to the change of the read-out against control, counted positive when it falls.

The values above are taken from ChEMBL document CHEMBL3593179, “Benzoic acid derivatives with improved antifungal activity: Design, synthesis, structure-activity relationship (SAR) and CYP53 docking studies” (2015).
